Consider 17 compounds from ChEMBL document CHEMBL1140795, “Antimicrobial activities of the bromophenols from the red alga Odonthalia corymbifera and some synthetic derivatives” (2008).

The test system of one assay is Staphylococcus aureus. Description: Antibacterial activity against Staphylococcus aureus ATCC 6538p after 24 hrs. Type of assay: functional. The gist of the method: (§1)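 Bacteria were grown overnight in LB broth at 37 °C, harvested by centrifugation and washed twice with sterile water. Test compounds were dissolved as DMSO stocks and serially diluted twofold in Standard method broth. Wells received broth containing about 10⁵ cfu/ml of bacteria and were incubated 24 h at 37 °C. The MIC was recorded.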

Another assay has as its system Aspergillus fumigatus. In words: Antifungal activity against Aspergillus fumigatus HIC6094 after 48 to 72 hrs. Type of assay: functional. The gist of the method: (§2)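 Filamentous fungi were grown on potato dextrose agar for 2 weeks at 28 °C. Spores were washed three times in sterile water and resuspended at 10⁵ spores/ml. Compounds were dissolved in DMSO and serially diluted twofold in potato dextrose broth. Wells received broth containing about 10⁴ cells/ml and were incubated 48–72 h at 28 °C. The MIC was recorded.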

In the next assay the test system is Micrococcus luteus. Description: Antibacterial activity against Micrococcus luteus IFC 12708 after 24 hrs. Type of assay: functional. The gist of the method:
as §1

For another assay, the system named is Proteus vulgaris. Description: Antibacterial activity against Proteus vulgaris ATCC 3851 after 24 hrs. Type of assay: functional. Particulars: ATCC 3851, 24 h. In short, it runs like this: as §1
The test system of the next assay is Escherichia coli. In words: Antibacterial activity against Escherichia coli ATCC 25922 after 24 hrs. Type of assay: functional. Particulars: ATCC 25922, 24 h. The gist of the method: as §1
The subject of another assay is Trichophyton benhamiae. Description: Antifungal activity against Trichophyton mentagrophytes IFO 40996 after 48 to 72 hrs. Type of assay: functional, Arthroderma benhamiae. The gist of the method: as §2
Another assay deals with Bacillus subtilis. Description: Antibacterial activity against Bacillus subtilis ATCC 6633 after 24 hrs. Particulars: ATCC 6633, 24 h. Type of assay: functional. The gist of the method:
as §1

Another assay deals with Trichophyton rubrum. In words: Antifungal activity against Trichophyton rubrum IFO 9185 after 48 to 72 hrs. Type of assay: functional. The gist of the method: as §2
A further assay has as its system Salmonella typhimurium. Description: Antibacterial activity against Salmonella Typhimurium ATCC 14028 after 24 hrs. Type of assay: functional, Salmonella enterica subsp. enterica serovar Typhimurium. Particulars: Salmonella enterica, ATCC 14028, 24 h. In short, it runs like this:
as §1

In another assay the test system is Candida albicans. Description: Antifungal activity against Candida albicans ATCC 10231 after 48 to 72 hrs. Type of assay: functional. In short, it runs like this: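 C. albicans ATCC 10231 was grown 48 h at 28 °C in YPD broth (1% yeast extract, 2% peptone, 2% dextrose), centrifuged and washed twice with sterile water. Compounds were dissolved in DMSO and serially diluted twofold in potato dextrose broth. Wells received broth containing about 10³ cells/ml and were incubated 48–72 h at 28 °C. The MIC was recorded.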

≈ marks a conversion by molar mass, not a printed value.

As to `COCc1cc(O)c(O)c(Br)c1Cc1cc(O)c(O)c(Br)c1Br`, the MIC in the assay on Staphylococcus aureus was 25 µg/mL (≈ 48.7 µM); in the assay on Aspergillus fumigatus, 25 µg/mL (≈ 48.7 µM); in the assay on Micrococcus luteus, 25 µg/mL (≈ 48.7 µM); against Proteus vulgaris it was 25 µg/mL (≈ 48.7 µM); against Escherichia coli, above 100 µg/mL; with Trichophyton benhamiae, 25 µg/mL (≈ 48.7 µM). In addition, the MIC with Bacillus subtilis, against Trichophyton rubrum, in the assay with Salmonella typhimurium and with Candida albicans was 25 µg/mL (≈ 48.7 µM) each time.
As for `OCc1cc(O)c(O)cc1Cc1ccc(O)c(O)c1`, the MIC against Staphylococcus aureus, in the assay with Aspergillus fumigatus, against Micrococcus luteus, in the assay with Proteus vulgaris, in the assay on Escherichia coli and in the assay with Trichophyton benhamiae was above 100 µg/mL each time. Moreover, the MIC in the assay on Bacillus subtilis, against Trichophyton rubrum, with Salmonella typhimurium and with Candida albicans was above 100 µg/mL throughout.
For the compound `Oc1c(Br)cc(Cc2cc(Br)c(O)c(Br)c2O)c(O)c1Br`, the minimum inhibitory concentration (MIC) in the assay on Staphylococcus aureus, with Aspergillus fumigatus, against Micrococcus luteus, in the assay with Proteus vulgaris, with Escherichia coli and against Trichophyton benhamiae was above 100 µg/mL in each case. For the same compound, the minimal inhibitory concentration (MIC) in the assay on Bacillus subtilis, in the assay on Trichophyton rubrum, in the assay on Salmonella typhimurium and against Candida albicans was above 100 µg/mL each time.
Turning to `Oc1ccc(Br)cc1Cc1cc(Br)ccc1O`, the MIC in the assay on Staphylococcus aureus is 3.12 µg/mL (≈ 8.71 µM); with Aspergillus fumigatus it was above 100 µg/mL; against Micrococcus luteus, 1.56 µg/mL (≈ 4.36 µM); against Proteus vulgaris it was 3.12 µg/mL (≈ 8.71 µM); with Escherichia coli, above 100 µg/mL; against Trichophyton benhamiae it was above 100 µg/mL. The minimum inhibitory concentration (MIC) is 3.12 µg/mL (≈ 8.71 µM) with Bacillus subtilis, above 100 µg/mL in the assay on Trichophyton rubrum, 3.12 µg/mL (≈ 8.71 µM) with Salmonella typhimurium and above 100 µg/mL in the assay with Candida albicans.
As to `Oc1c(Br)cc(Br)cc1Cc1cc(Br)cc(Br)c1O`, the MIC against Staphylococcus aureus was 1.56 µg/mL (≈ 3.02 µM); in the assay with Aspergillus fumigatus, above 100 µg/mL; against Micrococcus luteus it was 1.56 µg/mL (≈ 3.02 µM); in the assay on Proteus vulgaris it was 1.56 µg/mL (≈ 3.02 µM); against Escherichia coli, above 100 µg/mL; against Trichophyton benhamiae, above 100 µg/mL. For the same compound, the MIC is 1.56 µg/mL (≈ 3.02 µM) in the assay with Bacillus subtilis, above 100 µg/mL against Trichophyton rubrum, 3.12 µg/mL (≈ 6.05 µM) with Salmonella typhimurium and above 100 µg/mL in the assay on Candida albicans.
For the compound `Oc1ccc(Cc2ccc(O)c(Br)c2)cc1Br`, the MIC against Staphylococcus aureus is 25 µg/mL (≈ 69.8 µM); in the assay on Aspergillus fumigatus, above 100 µg/mL; against Micrococcus luteus, 12.5 µg/mL (≈ 34.9 µM); against Proteus vulgaris it was 25 µg/mL (≈ 69.8 µM); in the assay with Escherichia coli, above 100 µg/mL; against Trichophyton benhamiae, above 100 µg/mL. Also, the MIC in the assay with Bacillus subtilis was 12.5 µg/mL (≈ 34.9 µM); in the assay with Trichophyton rubrum, above 100 µg/mL; in the assay on Salmonella typhimurium, 25 µg/mL (≈ 69.8 µM); against Candida albicans, above 100 µg/mL.
In the case of `Oc1cc(Cc2cc(O)c(O)c(Br)c2Br)c(Br)c(Br)c1O`, the MIC against Staphylococcus aureus was 25 µg/mL (≈ 45.6 µM); with Aspergillus fumigatus, 0.78 µg/mL (≈ 1.42 µM); with Micrococcus luteus it was 25 µg/mL (≈ 45.6 µM); against Proteus vulgaris it was 50 µg/mL (≈ 91.3 µM); in the assay on Escherichia coli, above 100 µg/mL; in the assay with Trichophyton benhamiae it was 1.56 µg/mL (≈ 2.85 µM). Moreover, the MIC in the assay on Bacillus subtilis was 25 µg/mL (≈ 45.6 µM); in the assay with Trichophyton rubrum, 1.56 µg/mL (≈ 2.85 µM); against Salmonella typhimurium it was 50 µg/mL (≈ 91.3 µM); in the assay with Candida albicans, 1.56 µg/mL (≈ 2.85 µM).
As to `Oc1ccc(Cc2ccc(O)c(O)c2)cc1O`, the MIC against Staphylococcus aureus, in the assay on Aspergillus fumigatus, in the assay with Micrococcus luteus, against Proteus vulgaris, in the assay with Escherichia coli and in the assay on Trichophyton benhamiae was above 100 µg/mL throughout. For the same compound, the minimum inhibitory concentration (MIC) against Bacillus subtilis, in the assay on Trichophyton rubrum, in the assay on Salmonella typhimurium and with Candida albicans was above 100 µg/mL throughout.
`OCc1cc(O)c(O)c(Br)c1Cc1cc(O)c(O)c(Br)c1Br`: the MIC against Staphylococcus aureus was 50 µg/mL (≈ 100 µM); in the assay with Aspergillus fumigatus, above 100 µg/mL; in the assay with Micrococcus luteus, 50 µg/mL (≈ 100 µM); in the assay on Proteus vulgaris, 100 µg/mL (≈ 200 µM); in the assay on Escherichia coli it was above 100 µg/mL; with Trichophyton benhamiae, 50 µg/mL (≈ 100 µM). Besides, the MIC against Bacillus subtilis was 100 µg/mL (≈ 200 µM); against Trichophyton rubrum, 50 µg/mL (≈ 100 µM); in the assay on Salmonella typhimurium it was 100 µg/mL (≈ 200 µM); in the assay on Candida albicans, 100 µg/mL (≈ 200 µM).
In the case of `Oc1c(Br)cc(Cc2cc(Br)c(O)c(Br)c2)cc1Br`, the MIC against Staphylococcus aureus, in the assay on Aspergillus fumigatus, with Micrococcus luteus, in the assay with Proteus vulgaris, with Escherichia coli and against Trichophyton benhamiae was above 100 µg/mL each time. Further, the MIC in the assay with Bacillus subtilis, against Trichophyton rubrum, with Salmonella typhimurium and in the assay with Candida albicans was above 100 µg/mL throughout.
With `COCc1cc(O)c(O)c(Br)c1Br`, the MIC is above 100 µg/mL against Staphylococcus aureus; above 100 µg/mL against Aspergillus fumigatus; above 100 µg/mL with Micrococcus luteus; above 100 µg/mL against Proteus vulgaris; above 100 µg/mL against Escherichia coli; 12.5 µg/mL (≈ 40.1 µM) against Trichophyton benhamiae. In addition, the MIC in the assay with Bacillus subtilis is above 100 µg/mL; in the assay on Trichophyton rubrum it was 12.5 µg/mL (≈ 40.1 µM); against Salmonella typhimurium, above 100 µg/mL; in the assay with Candida albicans, 100 µg/mL (≈ 321 µM).
In the case of `Oc1ccc(Cc2cc(Br)c(O)c(Br)c2)cc1Br`, the MIC is 12.5 µg/mL (≈ 28.6 µM) with Staphylococcus aureus; above 100 µg/mL in the assay on Aspergillus fumigatus; 6.25 µg/mL (≈ 14.3 µM) with Micrococcus luteus; 6.25 µg/mL (≈ 14.3 µM) against Proteus vulgaris; above 100 µg/mL in the assay with Escherichia coli; above 100 µg/mL in the assay on Trichophyton benhamiae. The minimum inhibitory concentration (MIC) in the assay on Bacillus subtilis was 6.25 µg/mL (≈ 14.3 µM); against Trichophyton rubrum it was above 100 µg/mL; against Salmonella typhimurium, 6.25 µg/mL (≈ 14.3 µM); in the assay on Candida albicans, above 100 µg/mL.
In the case of `Oc1ccccc1Cc1cc(Br)ccc1O`, the MIC against Staphylococcus aureus was 25 µg/mL (≈ 89.6 µM); with Aspergillus fumigatus it was above 100 µg/mL; against Micrococcus luteus it was 25 µg/mL (≈ 89.6 µM); against Proteus vulgaris, 25 µg/mL (≈ 89.6 µM); in the assay with Escherichia coli, above 100 µg/mL; in the assay with Trichophyton benhamiae, above 100 µg/mL. The MIC in the assay with Bacillus subtilis is 25 µg/mL (≈ 89.6 µM); in the assay with Trichophyton rubrum, above 100 µg/mL; against Salmonella typhimurium it was 25 µg/mL (≈ 89.6 µM); in the assay on Candida albicans it was above 100 µg/mL.
On to `NCCc1cc(Br)c(O)c(Br)c1`, for which the minimal inhibitory concentration (MIC) with Staphylococcus aureus is 100 µg/mL (≈ 339 µM); with Aspergillus fumigatus it was above 100 µg/mL; against Micrococcus luteus it was above 100 µg/mL; against Proteus vulgaris, above 100 µg/mL; against Escherichia coli, above 100 µg/mL; with Trichophyton benhamiae, above 100 µg/mL. Also, the minimal inhibitory concentration (MIC) is above 100 µg/mL against Bacillus subtilis, above 100 µg/mL with Trichophyton rubrum, above 100 µg/mL in the assay with Salmonella typhimurium and 100 µg/mL (≈ 339 µM) against Candida albicans.
`C[C@@H]1[C@H](O)[C@@H](C)/C=C/C=C/C=C/C=C/C=C/C=C/C=C/[C@H](O[C@@H]2O[C@H](C)[C@@H](O)[C@H](N)[C@@H]2O)C[C@@H]2O[C@](O)(C[C@@H](O)C[C@@H](O)[C@H](O)CC[C@@H](O)C[C@@H](O)CC(=O)O[C@H]1C)C[C@H](O)[C@H]2C(=O)O` [AMPHOTERICIN B]: the MIC turned out to be 3.12 µg/mL (≈ 3.38 µM) in the assay with Aspergillus fumigatus, 3.12 µg/mL (≈ 3.38 µM) in the assay with Trichophyton benhamiae, 3.12 µg/mL (≈ 3.38 µM) against Trichophyton rubrum and 6.25 µg/mL (≈ 6.76 µM) in the assay on Candida albicans.
Consider `CC1(C)S[C@@H]2[C@H](NC(=O)[C@H](N)c3ccccc3)C(=O)N2[C@H]1C(=O)O` [AMPICILLIN], for which the MIC was 1.56 µg/mL (≈ 4.46 µM) against Staphylococcus aureus; 1.56 µg/mL (≈ 4.46 µM) against Micrococcus luteus; 3.12 µg/mL (≈ 8.93 µM) in the assay on Proteus vulgaris; 12.5 µg/mL (≈ 35.8 µM) against Escherichia coli; 1.56 µg/mL (≈ 4.46 µM) against Bacillus subtilis; 3.12 µg/mL (≈ 8.93 µM) in the assay with Salmonella typhimurium.
For the compound `OCc1cc(O)c(O)c(Br)c1Br` [LANOSOL], the MIC against Staphylococcus aureus is above 100 µg/mL; against Aspergillus fumigatus it was above 100 µg/mL; against Micrococcus luteus, above 100 µg/mL; in the assay on Proteus vulgaris, above 100 µg/mL; in the assay with Escherichia coli, above 100 µg/mL; with Trichophyton benhamiae it was 50 µg/mL (≈ 168 µM). The MIC in the assay on Bacillus subtilis was above 100 µg/mL; with Trichophyton rubrum, 50 µg/mL (≈ 168 µM); with Salmonella typhimurium, above 100 µg/mL; against Candida albicans, above 100 µg/mL.
